Only some compounds are listed: those with a hit (about 1.9% of all), similar ones and a draw of the others.
TDP2 inh: TDP2 (human) inhibition, absorbance primary screen; O95551; recombinant TDP2, T5PNP hydrolysis, p-nitrophenol absorbance 415 nm; inhibition, % at 12.8 µM; 370,000 compounds, 0.34% hits;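 active = inhibition above the mean of all tested compounds plus 3 SD, set per campaign, cut at about 25% in these data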;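 note: 0% = DMSO with enzyme and 100% = buffer with substrate but no TDP2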
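Material: recombinant human TDP2; quantity: TDP2 enzyme at 120 nM final; medium: Tris-HCl pH 7.5 with MgCl2; compound: single concentration, 12.8 µM nominal, with 1% DMSO; incubation: 2 h enzyme incubation at 37 °C; signal: epi absorbance; measure: percent inhibition; benchmarks: high control without enzyme, low control DMSO plus TDP2; repeats: singlicate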
MBD2 inh: inhibitors of human MBD2 binding to methylated oligonucleotide. Q9UBB5. inhibition, % at 4.4 µM. 370,000 compounds, 0.31% hits. TR-FRET; in the data active = inhibition above about 13%
UHRF1 binding: human UHRF1 methylated DNA binding inhibitors. Q96T88. UHRF1 binding to methylated oligo, TR-FRET. inhibition, % at 4.4 µM. 370,000 compounds, 0.75% hits. AID 687016;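 note: UHRF1 SRA domain binding a hemimethylated CpG hairpin DNA probe; 0% = median of test compound wells and 100% = reference inhibitor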
Rin1 Abl inh: inhibitors of human Rin1-Abl protein interaction | 360,000 compounds, 0.4% hits | inhibition, % at 7.35 µM | TR-FRET Rin1/Abl binding, biochemical | P00519+Q13671; in the data active = inhibition above about 5%, passing the limit was not always enough
LEDGF integ inh: blocks HIV-1 LEDGF/p75-dependent DNA integration | inhibition, % at 3.7 µM | TR-FRET IN-LEDGF/p75 DNA integration, Eu/Cy5 | 370,000 compounds, 0.64% hits;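 active = inhibition above the screen-wide mean plus 3 SD, cut at about 13% in these data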;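 note: signal is the Cy5 over europium emission ratio at 671 and 618 nm; 0% = plate median of compound wells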
UHRF1 ctr MBD2: counter-screen for MBD2 inhibitors: human UHRF1 methylated DNA binding inhibitors; shares compounds with MBD2 inh; UHRF1 binding to methylated oligonucleotide, TR-FRET; inhibition, % at 4.4 µM; 1,000 compounds, 25% hits; AID 720530;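 note: UHRF1 SRA domain binding a labeled hemimethylated CpG hairpin DNA; 0% = vehicle only and 100% = reference inhibitor with vehicle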
MBD2 confirm: confirmation of human MBD2-DBD methylated oligonucleotide binding inhibitors. AID 720531. TR-FRET MBD2-DBD binding to methylated oligonucleotide. shares compounds with MBD2 inh. 1,000 compounds, 26% hits. inhibition, % at 4.4 µM; in the data active = inhibition above about 14%
* marks the source's active call; other numbers are inactive results; . = no result shown. Cut-off read from the data, not from the text of the source, unless noted: active = inhibition above about 21%; inactive = the rest.

SMILES | TDP2 inh | MBD2 inh | UHRF1 binding | Rin1 Abl inh | LEDGF integ inh | UHRF1 ctr MBD2 | MBD2 confirm
Cc1ccccc1-c1nnnn1C1CCS(=O)(=O)C1 (configuration not stated) | 3.8 | 3.1 | 0.5 | 2.7 | -3.4 | . | .
CCCCNC(=O)C[C@H]1C[C@@]2(C(=O)OC)C(=C[C@H](C3CCCC3)O[C@@H]2C)N(Cc2ccco2)C1=O | -12.3 | -7.5 | -1.4 | . | 5.0 | . | .
O=C(O)CCCCC1CCSS1 (configuration not stated) | -9.0 | 22.4* | 48.1* | 3.0 | 0.7 | 36.4* | 15.8*
Cc1cc(NCCCCCCCNc2cc(C)nc3cc([N+](=O)[O-])ccc23)c2ccc([N+](=O)[O-])cc2n1 | -21.2 | 20.6* | 30.3* | -8.4 | 0.5 | 38.0* | 49.3*
CC(C(=O)Nc1cccnc1)C1Sc2ccccc2NC1=O (configuration not stated) | 5.9 | 77.6* | -0.9 | 1.9 | -1.5 | 3.4 | 0.1
COc1cc2c(cc1OC)CN(C(=O)CCOc1ccccc1C)CC2 | 4.0 | 13.8* | 0.6 | 0.0 | -3.6 | 3.1 | 0.9
CN1C(=O)c2cc(NC(=O)Nc3ccccc3)ccc2OC[C@H]2O[C@@H](CC(=O)NC3Cc4ccccc4C3)CC[C@@H]21 | 4.2 | 10.1 | 4.6 | . | 3.7 | . | .
CCCC/C=C1/[C@@H](C(C)C)N(Cc2ccc3c(c2)OCO3)C2=N[C@H](c3ccccc3)CC(=O)N21 | -17.4 | -2.7 | 6.8 | . | 4.0 | . | .
CC(=O)c1nn(-c2ccccc2)cc1C(=O)c1ccc(C)cc1 | 4.1 | 4.6 | 9.1 | 0.6 | -1.3 | . | .
O=C(OCc1cc(=O)n2c(n1)sc1ccccc12)c1cccc(O)c1 | 9.6 | 13.4* | 15.5 | 3.0 | 2.9 | 21.0* | 17.9*
Cc1ccc(OCC(=O)c2c(N)n(C)c(=O)n(C)c2=O)c([N+](=O)[O-])n1 | -4.5 | 18.6* | 22.5* | 1.0 | 12.4 | 35.5* | 17.2*
COc1ccc(-n2c(SCC(=O)Nc3ccc4c(c3)OCCO4)nnc2-c2ccccc2)cc1 | 2.5 | 0.9 | -2.0 | . | 0.3 | . | .
COc1ccc(OC)c(NC(=O)C2CC(=O)N(c3ccccc3)C2)c1 (configuration not stated) | 4.3 | 14.7* | 11.6 | 1.2 | 3.7 | 11.2 | 2.2
Cc1cc(NC(=O)C2CCN(S(=O)(=O)c3cnc[nH]3)CC2)ccc1Br | -0.4 | 13.8* | 20.5 | 0.7 | 1.0 | 3.6 | 1.9
O=C(OCC1OC(n2ncc(=O)[nH]c2=O)C(OC(=O)c2ccccc2)C1OC(=O)c1ccccc1)c1ccccc1 (configuration not stated) | -7.5 | 28.2* | 5.0 | -1.1 | -1.4 | 4.0 | 1.5
COc1cc2c(cc1NC(=O)COC(=O)Cn1cnc3ccccc31)oc1ccccc12 | 2.8 | 18.6* | -4.2 | -0.1 | -1.6 | 2.6 | 2.6
O=C(CSc1nc2ccsc2c(=O)n1Cc1ccc(C(=O)O)cc1)NCc1ccco1 | -1.6 | -0.1 | 2.1 | -1.7 | 1.5 | . | .
COc1ccc(CN2C(=O)[C@@](O)(c3cccn3C)c3cc(Br)ccc32)cc1 | -6.2 | -3.2 | 0.2 | . | 4.9 | . | .
CC1CCCCN1C(=O)c1ccc(CNC(=O)c2cccc(Br)c2)cc1 (configuration not stated) | 3.6 | 3.8 | -1.3 | . | -0.3 | . | .
Cc1cc(C)cc(N(CC(=O)NC2CCC(C)CC2)S(=O)(=O)c2ccc(C(C)(C)C)cc2)c1 (configuration not stated) | 12.1 | -2.5 | -3.4 | . | 0.1 | . | .
COC(=O)c1cc(-c2cccc(C#N)c2)c(=O)n2c1CCC2 | 8.1 | 3.6 | 3.9 | . | 0.8 | . | .
COc1ccc(C(CC(=O)N2CCCC2)C(C)C)cc1 (configuration not stated) | 1.2 | -2.8 | -2.3 | 2.2 | -2.9 | . | .
Cc1ccc(C(=O)N/N=c2\oc3ccccc3cc2C(N)=O)cc1 | -13.4 | -1.4 | -2.8 | -3.5 | -2.5 | . | .
Cc1cc(S(=O)(=O)NCC(c2ccccc2)c2ccccc2)ccc1-n1cnnn1 | -5.4 | 14.2* | 17.5 | 6.5 | 4.1 | 2.6 | 4.4
O=C(Cn1cc(COc2ccc(Br)cc2)nn1)c1ccc(O)cc1 | 0.9 | 4.8 | 9.1 | -3.4 | -2.8 | . | .
SMILES | TDP2 inh | MBD2 inh | UHRF1 binding | Rin1 Abl inh | LEDGF integ inh | UHRF1 ctr MBD2 | MBD2 confirm
COC(=O)c1ccc2nc(-c3ccc(C)cc3)c(Cc3ccccc3OC)n2c1 | 8.8 | 2.5 | 13.5 | -1.2 | -5.8 | . | .
COc1ccc(Cn2c(NC(=O)c3ccccc3)nc(Cc3ccccc3)c2-c2ccccc2)c(OC)c1 | 4.6 | 1.7 | -1.8 | . | 8.8 | . | .
O=C(Cc1coc2cc3c(cc12)CCC3)OCc1cc(=O)n2c(n1)sc1ccccc12 | 5.9 | 16.3* | 16.4 | 0.1 | 5.5 | 18.8 | 14.1*
COc1ccc(/C=C(\C#N)C(=O)N2CCOCC2)cc1Br | -4.6 | 40.8* | 0.7 | 0.1 | -1.1 | 4.5 | 1.8
COc1cccc(/C=C2\Oc3cc(OCC(=O)N4CCCC4)ccc3C2=O)c1OC | -3.5 | 2.6 | -2.0 | 2.2 | -0.8 | . | .
O=C1C=C(c2ccc(C(=O)O)cc2)C[C@@H](c2ccc3c(c2)OCO3)C1 | 3.5 | 15.7* | 17.0 | 5.7 | 3.0 | 13.5 | 8.2
O=C(CCC(=O)c1cccs1)OCC(=O)c1ccccc1 | -4.9 | 48.4* | -0.4 | 2.0 | -4.3 | 4.5 | 1.3
CNS(=O)(=O)c1cccc(C(=O)OCC(=O)Nc2ccccc2F)c1 | -4.5 | 16.7* | 25.7* | 2.2 | 0.1 | 4.1 | 1.8
Cc1ccccc1CC(=O)NC1CCCCCC1 | -2.6 | -4.2 | -1.3 | -2.2 | -2.3 | . | .
COc1ccc(-c2nnn(CCC(=O)O)n2)cc1 | 4.3 | 36.0* | -1.2 | 0.7 | 1.3 | 7.1 | 4.2
COC(=O)CC1COc2ccccc2N1C(=O)c1cccc(Cl)c1 (configuration not stated) | 3.6 | 7.1 | 6.6 | -1.1 | -1.2 | . | .
O=C1C=C(c2ccoc2)N2CCC[C@H]2C1 | 1.6 | 35.9* | -4.9 | 4.0 | -3.6 | 8.6 | 1.3
CCOC(=O)c1cc(-c2ccc(N3CCOCC3)cc2)nn1-c1ccccc1C(=O)O | -1.3 | 22.7* | 19.7 | -0.9 | -0.4 | 26.7* | 26.6*
O=C(c1ccccc1F)c1cc2c(cc1[N+](=O)[O-])OCCO2 | -9.8 | 14.6* | 18.3 | 1.0 | 0.6 | 6.8 | 1.3
COC(=O)c1ccc(NC(=O)CSc2nc3cccnc3n2C)cc1 | -5.1 | -3.1 | -1.2 | 0.8 | -0.3 | . | .
c1ccc(-c2csc(Nc3cccnc3)n2)nc1 | 6.5 | 26.6* | -3.4 | -2.7 | -2.9 | -0.5 | 2.2

Screening results deposited in PubChem BioAssay by The Scripps Research Institute Molecular Screening Center.
